Test results from ChEMBL document CHEMBL3352507, “Preparation and antimalarial activity of a novel class of carbohydrate-derived, fused thiochromans” (Eur J Med Chem, 2014).

Key:
Plasmodium falciparum [1] = test: Antimalarial activity against Plasmodium falciparum 3D7 after 48 hrs by parasite lactate dehydrogenase assay; assay type: functional, organism-based; details: 3D7, 48 h
Summary of the method: (§1)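 Parasite survival read by parasite lactate dehydrogenase (pLDH) assay. Single-concentration prescreen at […]; compounds with 0–15% survival were taken to dose–response. Ten three-fold serial dilutions in triplicate, incubated 48 h in a gassed airtight box, developed with NBT/PES. IC50 from sigmoidal curve of % survival relative to control against log concentration.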

Plasmodium falciparum [2] = test: Antimalarial activity against Plasmodium falciparum FCR3 after 48 hrs by parasite lactate dehydrogenase assay; assay type: functional, organism-based; details: FCR3, 48 h; summary of the method: as §1
[3] = Cytotoxicity against human WI38 cells after 48 hrs by SRB assay; assay type: cell-based; details: WI-38, 48 h
Summary of the method: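 WI-38 human fetal lung fibroblasts (passages 21–50) in EMEM with 10% FBS, 2 mM L-glutamine and gentamicin, at 37 °C and 5% CO2. Seeded at 10 000 cells/well, grown 24 h, then given compound in DMSO diluted in medium to 5 concentrations for 48 h. Cells were fixed with cold 50% TCA and stained with SRB, and dye was read at 540 nm. IC50 by non-linear regression against untreated controls.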

[4] = Cytotoxicity against human WI38 cells assessed as cell viability at 100 uM after 48 hrs by SRB assay; assay type: cell-based, WI-38; details: read-out: Activity
Summary of the method: (§2)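 WI-38 fibroblasts (passages 21–50) were seeded at 10 000 cells/well for 24 h, then exposed for 48 h to compound dissolved in DMSO and diluted in medium. Viable cells were fixed with cold 50% trichloroacetic acid and stained with sulforhodamine B. Bound dye was extracted with 10 mM Tris base and read at 540 nm. Viability relative to drug-free cells.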

[5] = Cytotoxicity against human WI38 cells assessed as cell viability at 10 uM after 48 hrs by SRB assay; assay type: cell-based, WI-38; details: read-out: Activity; summary of the method: as §2
[6] = Cytotoxicity against human WI38 cells assessed as cell viability at 1 uM after 48 hrs by SRB assay; assay type: cell-based, WI-38; details: read-out: Activity; summary of the method: as §2
[7] = Cytotoxicity against human WI38 cells assessed as cell viability at 0.1 uM after 48 hrs by SRB assay; assay type: cell-based, WI-38; details: read-out: Activity; summary of the method: as §2
[8] = Cytotoxicity against human WI38 cells assessed as cell viability at 0.01 uM after 48 hrs by SRB assay; assay type: cell-based, WI-38; details: read-out: Activity; summary of the method: as §2

Row | IC50 (Plasmodium falciparum [1]) [µM] | IC50 (Plasmodium falciparum [2]) [µM] | Compound | IC50 [3] [µM] | viability at 48 h, 100 µM [4] [%] | viability at 48 h, 10 µM [5] [%] | viability at 48 h, 1 µM [6] [%] | viability at 48 h, 0.1 µM [7] [%] | viability at 48 h, 0.01 µM [8] [%]
1 | 3.46 | 2.05 | c1ccc(COC[C@H]2O[C@@H]3c4ccccc4SC[C@@H]3[C@@H](OCc3ccccc3)[C@@H]2OCc2ccccc2)cc1 | > 100 | 58.1 | 85 | 97.6 | 98.6 | 100
2 | > 100 | 3.37 | Cc1ccc2c(c1)[C@H]1O[C@H](COCc3ccccc3)[C@@H](OCc3ccccc3)[C@H](OCc3ccccc3)[C@H]1CS2 | > 100 | 72.8 | 90 | 97 | 96.3 | 97
3 | > 100 | 1.73 | COc1ccc2c(c1)[C@H]1O[C@H](COCc3ccccc3)[C@@H](OCc3ccccc3)[C@H](OCc3ccccc3)[C@H]1CS2 | > 100 | 61 | 90.8 | 93.8 | 95.8 | 97
4 | > 100 | 2.26 | Cc1cccc2c1SC[C@@H]1[C@@H](OCc3ccccc3)[C@H](OCc3ccccc3)[C@@H](COCc3ccccc3)O[C@H]21 | > 100 | 68.8 | 85.4 | 97.5 | 99.5 | 103
5 | > 100 | 4.11 | Cc1ccc2c(c1)[C@H]1O[C@H](COCc3ccccc3)[C@@H](OCc3ccccc3)[C@H](OCc3ccccc3)[C@H]1C[S@+]2[O-] | > 100 | 69.7 | 95.9 | 99.1 | 101 | 103
6 | 2.75 | 2.62 | COc1ccc2c(c1)[C@H]1O[C@H](COCc3ccccc3)[C@@H](OCc3ccccc3)[C@H](OCc3ccccc3)[C@H]1C[S@+]2[O-] | > 100 | 79.9 | 95.8 | 97.4 | 100 | 99.8
7 | 0.3 | 0.33 | CC(C)(C)c1ccc2c(c1)[C@H]1O[C@H](COCc3ccccc3)[C@@H](OCc3ccccc3)[C@H](OCc3ccccc3)[C@H]1C[S@+]2[O-] | > 100 | 55.9 | 92.8 | 100 | 102 | 102
